The source of these data is ChEMBL document CHEMBL3271993, “Synthesis and some pharmacological properties of five analogs of oxytocin having L-homocysteine in position 6” (J Med Chem, 1976).

The structures appear in SMILES notation. Starred links: 1 amine or outer side, 2 acyl side, 3 side chain; linkers in the order of their positions; H or OH if unused. Positions of bridges follow the written chain, without caps; N, C: chain ends. Non-standard residues stand in square brackets, D forms with d. Residues, ends and D or L forms follow the SMILES beside them. hCys = N[C@@H](CCS)C(=O)O; X1 = O=C(CCCS[*:2])[*:1]; X2 = O=C(CS[*:2])[*:1]

For assay [1], the target named is T1, Oxytocin receptor (Rattus norvegicus) (UniProt P70536).
T1 sequence (whole entry): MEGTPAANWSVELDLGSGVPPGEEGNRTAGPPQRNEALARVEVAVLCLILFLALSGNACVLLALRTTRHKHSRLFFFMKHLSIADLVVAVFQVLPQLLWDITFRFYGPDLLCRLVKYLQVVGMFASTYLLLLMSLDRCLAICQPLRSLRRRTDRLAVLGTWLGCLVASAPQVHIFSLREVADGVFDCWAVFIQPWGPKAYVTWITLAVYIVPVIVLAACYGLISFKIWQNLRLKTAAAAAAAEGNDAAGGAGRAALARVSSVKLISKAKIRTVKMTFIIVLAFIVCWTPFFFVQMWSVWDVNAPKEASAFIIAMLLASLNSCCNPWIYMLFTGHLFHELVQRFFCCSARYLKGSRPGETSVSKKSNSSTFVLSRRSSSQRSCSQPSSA
Nature of the assay: Agonist activity at oxytocin receptor in rat uterus. It counts as tissue-based. Summed up: (§1)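 Purified analogs tested against U.S.P. Agonist activity expressed as units per mg, given as mean potency ± standard error.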

The species entered for assay [2] is Gallus gallus. Nature of the assay: Agonist activity at oxytocin receptor in chicken by avian vasodepressor assay. In short, it runs like this: as §1
Assay [3] deals with T2, Oxytocin receptor (Rattus norvegicus, UniProt P70536).
T2 sequence (P70536 whole entry): T1 sequence (whole entry)
The experiment in a line: Antagonist activity at oxytocin receptor in rat uterus assessed as inhibition of synthetic oxytocin-induced response treated 1.5 to 2 mins prior to oxytocin challenge. It counts as tissue-based. The following applies: read-out: pA2 (converted). In short, it runs like this: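 Antagonist injected 1.5-2 min before synthetic oxytocin, giving any agonist response time to finish. Potency given as pA2 (Schild): the negative log of the average molar antagonist concentration that brings the response to 2x agonist units down to that of x units.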

The nature of assay [4]: Antagonist activity at oxytocin receptor in chicken assessed as inhibition of synthetic oxytocin-induced response by avian vasodepressor assay. Further details: species or system Gallus gallus. Summed up:
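Inhibitory potency given as pA2 (Schild): the negative log of the average molar antagonist concentration that reduces the response to 2x units of agonist to the level of x units of agonist.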

`CC[C@H](C)[C@@H]1NC(=O)[C@H](Cc2ccc(O)cc2)NC(=O)CSSCC[C@@H](C(=O)N2CCC[C@H]2C(=O)N[C@@H](CC(C)C)C(=O)NCC(N)=O)NC(=O)[C@H](CC(N)=O)NC(=O)[C@H](CCC(N)=O)NC1=O` (YIQN[hCys]PLG-NH2; linker N-5 via X2): the Activity in assay [1] is 37 U/mg; in assay [2], 0.3 U/mg.
What is called pA2 is a measure of antagonist potency on a negative log scale. As to `CC[C@H](C)[C@@H]1NC(=O)[C@H](Cc2ccc(O)cc2)NC(=O)CCCSSCC[C@@H](C(=O)N2CCC[C@H]2C(=O)N[C@@H](CC(C)C)C(=O)NCC(N)=O)NC(=O)[C@H](CC(N)=O)NC(=O)[C@H](CCC(N)=O)NC1=O` (YIQN[hCys]PLG-NH2; linker N-5 via X1), the Activity in assay [1] was found to be 0.3 U/mg. Further, the Kb in assay [3] was 182 nM. In addition, the pA2 in assay [4] was found to be 7.34.
Consider `CC[C@H](C)[C@@H]1NC(=O)[C@H](Cc2ccc(O)cc2)NC(=O)CCSSC[C@H](C(=O)N2CCC[C@H]2C(=O)N[C@@H](CC(C)C)C(=O)NCC(N)=O)NC(=O)[C@H](CC(N)=O)NC(=O)[C@H](CCC(N)=O)NC1=O`, for which the Activity turned out to be 803 U/mg in assay [1] and 975 U/mg in assay [2].
Turning to `CC[C@H](C)[C@@H]1NC(=O)[C@H](Cc2ccc(O)cc2)NC(=O)[C@@H](N)CCSSCC[C@@H](C(=O)N2CCC[C@H]2C(=O)N[C@@H](CC(C)C)C(=O)NCC(N)=O)NC(=O)[C@H](CC(N)=O)NC(=O)[C@H](CCC(N)=O)NC1=O`, the Kb in assay [3] was 955 nM. In addition, the pA2 in assay [4] was 6.48.
`CC[C@H](C)[C@@H]1NC(=O)[C@H](Cc2ccc(O)cc2)NC(=O)[C@@H](N)CSSCC[C@@H](C(=O)N2CCC[C@H]2C(=O)N[C@@H](CC(C)C)C(=O)NCC(N)=O)NC(=O)[C@H](CC(N)=O)NC(=O)[C@H](CCC(N)=O)NC1=O`: the Activity is 12 U/mg in assay [1] and 0.2 U/mg in assay [2].
In the same order, the values of `CC[C@H](C)[C@@H]1NC(=O)[C@H](Cc2ccc(O)cc2)NC(=O)[C@@H](N)CSSC[C@@H](C(=O)N2CCC[C@H]2C(=O)N[C@@H](CC(C)C)C(=O)NCC(N)=O)NC(=O)[C@H](CC(N)=O)NC(=O)[C@H](CCC(N)=O)NC1=O` are 546 U/mg and 507 U/mg.
Compound `CC[C@H](C)[C@@H]1NC(=O)[C@H](Cc2ccc(O)cc2)NC(=O)CCSSCC[C@@H](C(=O)N2CCC[C@H]2C(=O)N[C@@H](CC(C)C)C(=O)NCC(N)=O)NC(=O)[C@H](CC(N)=O)NC(=O)[C@H](CCC(N)=O)NC1=O` came in with an Activity in assay [1] of 22 U/mg. Further, in assay [4], the pA2 is 7.57.
